We go through 16 compounds from ChEMBL document CHEMBL3813684, “A Prospective Virtual Screening Study: Enriching Hit Rates and Designing Focus Libraries To Find Inhibitors of PI3Kδ and PI3Kγ” (J Med Chem, 2016).

Sequence of Phosphatidylinositol 4,5-bisphosphate 3-kinase catalytic subunit gamma isoform (P48736 whole entry, the tested form may be a part, canonical isoform): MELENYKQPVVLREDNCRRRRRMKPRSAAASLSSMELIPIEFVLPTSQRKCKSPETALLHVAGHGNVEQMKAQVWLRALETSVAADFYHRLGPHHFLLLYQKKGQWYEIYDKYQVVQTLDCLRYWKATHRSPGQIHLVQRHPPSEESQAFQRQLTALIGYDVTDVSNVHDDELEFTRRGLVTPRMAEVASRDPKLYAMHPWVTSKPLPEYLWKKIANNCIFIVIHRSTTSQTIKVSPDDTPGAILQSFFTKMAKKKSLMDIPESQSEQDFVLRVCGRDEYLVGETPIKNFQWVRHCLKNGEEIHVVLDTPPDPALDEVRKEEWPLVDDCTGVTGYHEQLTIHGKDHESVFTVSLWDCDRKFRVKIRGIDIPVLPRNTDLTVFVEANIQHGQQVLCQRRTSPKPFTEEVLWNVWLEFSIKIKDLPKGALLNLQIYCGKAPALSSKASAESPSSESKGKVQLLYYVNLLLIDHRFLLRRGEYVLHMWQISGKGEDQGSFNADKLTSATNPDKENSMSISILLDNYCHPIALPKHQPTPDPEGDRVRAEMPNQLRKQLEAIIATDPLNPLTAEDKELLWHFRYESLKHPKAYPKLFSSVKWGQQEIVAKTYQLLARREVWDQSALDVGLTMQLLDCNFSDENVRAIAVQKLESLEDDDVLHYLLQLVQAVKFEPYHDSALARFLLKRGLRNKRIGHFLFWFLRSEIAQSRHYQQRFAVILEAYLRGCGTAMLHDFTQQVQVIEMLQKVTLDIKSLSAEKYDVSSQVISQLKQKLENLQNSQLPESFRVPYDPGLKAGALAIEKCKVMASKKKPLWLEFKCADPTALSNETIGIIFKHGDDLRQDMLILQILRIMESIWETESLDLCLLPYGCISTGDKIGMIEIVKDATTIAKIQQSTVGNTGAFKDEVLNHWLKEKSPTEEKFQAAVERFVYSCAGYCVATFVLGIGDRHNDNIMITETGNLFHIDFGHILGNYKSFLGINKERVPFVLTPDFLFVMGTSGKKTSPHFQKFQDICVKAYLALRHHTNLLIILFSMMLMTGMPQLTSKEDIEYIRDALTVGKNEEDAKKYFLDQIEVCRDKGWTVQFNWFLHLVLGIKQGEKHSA

The first assay addresses Phosphatidylinositol 4,5-bisphosphate 3-kinase catalytic subunit gamma isoform (Homo sapiens, UniProt P48736). In words: Inhibition of human PI3Kgamma using PIP2 as substrate by HTRF assay in presence of biotin-PIP3. The method, boiled down: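 HTRF enzyme assay: PI3Kγ added to mix of ATP, MgCl2 and PIP2 substrate (apparent Km 200 µM ATP, 15 µM PIP2). PIP3 product read by displacement of biotin-PIP3 from Eu-anti-GST antibody/GST-GRP1 PH domain/biotin-PIP3/streptavidin-APC complex. Primary screen at 10 µM, hits >2 SD from mean; confirmation in triplicate at 10 µM; dose response as pIC50.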
In general terms: Time-resolved FRET reads energy transfer from a long-lived donor to a nearby acceptor.
By IC50 is commonly meant the midpoint of a concentration-inhibition curve. Consider `COc1cc(-c2cnn3ccc(Nc4ccc(C(C)C)cc4)nc23)ccc1O`, for which the IC50 was 2.4 µM.
The same measure, in the same setting: for `FC(F)(F)c1cc(Nc2nc3ccccc3s2)cc(C(F)(F)F)c1` the value was 5.5 µM.
For the compound `COc1cc(Nc2ccn3ncc(-c4cccc(C(N)=O)c4)c3n2)cc(OC)c1OC`, the IC50 is 6.17 µM.
For `COc1cc(-c2cnc3ccc(NCc4ccco4)nn23)ccc1O`, the IC50 was 6.92 µM.
Regarding `COc1cncc(-c2cnn3ccc(NC4CCC(O)CC4)nc23)c1` (stereo unspecified), the IC50 is 5.75 µM.

Another assay deals with PI3-kinase p110-delta/p85-alpha (Homo sapiens, UniProt O00329). In words: Inhibition of human full length recombinant His-tagged PIK3CD/PIK3R1 expressed in baculovirus expression system after 60 mins by LanthaScreen Eu binding assay in presence of kinase tracer 314. In short, it runs like this: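 Binding displacement in 50 mM HEPES pH 7.5, 10 mM MgCl2, 1 mM EGTA, 0.01% Brij-35. Enzyme 0.5 nM with Eu-anti-GST antibody 2 nM added to pre-spotted compound, then tracer 314 10 nM (all final). Controls omit enzyme. 60 min at room temperature; TR-FRET read at excitation 320 nm, emission 615/665 nm. Results as pIC50.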
Sequence of PI3-kinase p110-delta/p85-alpha (P27986 whole entry): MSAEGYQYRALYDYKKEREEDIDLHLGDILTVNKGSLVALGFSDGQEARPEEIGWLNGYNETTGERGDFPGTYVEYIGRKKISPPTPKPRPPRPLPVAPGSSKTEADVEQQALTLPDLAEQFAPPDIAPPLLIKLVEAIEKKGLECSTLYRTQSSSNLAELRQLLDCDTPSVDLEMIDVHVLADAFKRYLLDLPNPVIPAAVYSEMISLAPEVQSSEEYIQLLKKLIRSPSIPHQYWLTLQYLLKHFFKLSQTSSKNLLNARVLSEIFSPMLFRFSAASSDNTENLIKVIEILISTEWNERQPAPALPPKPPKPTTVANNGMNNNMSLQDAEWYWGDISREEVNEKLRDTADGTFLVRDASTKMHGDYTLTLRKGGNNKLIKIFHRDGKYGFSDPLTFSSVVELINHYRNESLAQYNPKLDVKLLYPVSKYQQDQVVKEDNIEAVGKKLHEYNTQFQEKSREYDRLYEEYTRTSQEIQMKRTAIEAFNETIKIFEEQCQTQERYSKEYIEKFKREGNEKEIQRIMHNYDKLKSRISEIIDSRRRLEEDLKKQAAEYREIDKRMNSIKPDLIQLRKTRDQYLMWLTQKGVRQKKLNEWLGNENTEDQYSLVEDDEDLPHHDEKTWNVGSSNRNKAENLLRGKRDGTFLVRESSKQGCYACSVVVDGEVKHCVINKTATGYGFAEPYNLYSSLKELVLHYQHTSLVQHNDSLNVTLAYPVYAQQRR
Sequence of PI3-kinase p110-delta/p85-alpha (O00329 whole entry): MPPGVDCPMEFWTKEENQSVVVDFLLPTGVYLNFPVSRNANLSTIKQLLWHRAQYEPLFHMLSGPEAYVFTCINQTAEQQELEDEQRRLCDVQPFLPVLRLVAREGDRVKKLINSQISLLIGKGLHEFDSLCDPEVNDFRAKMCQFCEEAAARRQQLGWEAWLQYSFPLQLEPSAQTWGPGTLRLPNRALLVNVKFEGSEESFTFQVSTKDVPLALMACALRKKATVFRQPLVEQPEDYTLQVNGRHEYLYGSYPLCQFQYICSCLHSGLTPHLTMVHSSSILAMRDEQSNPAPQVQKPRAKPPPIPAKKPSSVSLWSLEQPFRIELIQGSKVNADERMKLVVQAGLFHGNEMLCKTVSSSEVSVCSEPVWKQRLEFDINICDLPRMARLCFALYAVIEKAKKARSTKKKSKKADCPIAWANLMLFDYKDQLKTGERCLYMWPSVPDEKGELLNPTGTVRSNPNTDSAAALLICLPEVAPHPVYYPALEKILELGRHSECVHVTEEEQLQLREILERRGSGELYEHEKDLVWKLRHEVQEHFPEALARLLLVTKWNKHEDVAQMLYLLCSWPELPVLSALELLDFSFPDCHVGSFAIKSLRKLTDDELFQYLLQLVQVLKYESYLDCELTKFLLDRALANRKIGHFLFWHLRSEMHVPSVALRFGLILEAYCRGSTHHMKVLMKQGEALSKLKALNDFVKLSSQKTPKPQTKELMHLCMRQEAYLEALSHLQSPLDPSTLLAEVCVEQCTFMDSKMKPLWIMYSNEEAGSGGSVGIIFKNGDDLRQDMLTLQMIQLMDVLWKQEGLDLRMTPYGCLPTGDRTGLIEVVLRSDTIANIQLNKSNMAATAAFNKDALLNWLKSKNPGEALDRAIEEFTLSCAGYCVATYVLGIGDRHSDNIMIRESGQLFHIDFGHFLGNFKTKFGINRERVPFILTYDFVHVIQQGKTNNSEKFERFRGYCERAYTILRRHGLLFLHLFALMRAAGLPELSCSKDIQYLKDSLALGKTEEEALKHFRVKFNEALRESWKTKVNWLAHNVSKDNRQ
In the case of `CN(Cc1ccccc1)c1ncnc2ccc(Br)cc12`, the IC50 is 6.92 µM.
Turning to `Cc1nc2ccc(Cl)cn2c1-c1ccnc(N)n1`, the IC50 was 2.57 µM.
For `Cn1ccc2cc(-c3cnc4cnc(-c5cccc(C(N)=O)c5)cn34)ccc21`, the half-maximal inhibitory concentration (IC50) is 0.427 µM.
For `O=C(C1CC=CCC1)N1CCCC(c2n[nH]c3ncccc23)C1` (stereo unspecified), the 50% inhibitory concentration (IC50) is 8.51 µM.
For the compound `c1ccc(CSc2nc(N3CCOCC3)c3sccc3n2)cc1`, the IC50 is 3.8 µM.
With `c1cncc(CCNc2ccc3ncc(-c4cc5ccccc5s4)n3n2)c1`, the IC50 is 6.46 µM.
As to `NC(=O)c1nc(-c2ccc3ncccc3c2)nc2c1[nH]c(=O)n2CCc1ccccc1`, the IC50 was 2.45 µM.
Still for that read-out and setting: next, `Clc1ccc2ncnc(NCCCc3ccccc3)c2c1`: 3.16 µM; `Clc1ccc2ncnc(NCCOc3ccccc3)c2c1`: 5.5 µM; `CN1CCC(NCc2ccc(Nc3ncc4cnn([C@H]5C[C@@H]6CC[C@H]5C6)c4n3)cc2)CC1`: 0.339 µM.
As to `Cc1nn(-c2ccccc2)c2c1-c1nc(N)ncc1CC2`, the concentration for half-maximal inhibition (IC50) is 8.13 µM.
